Drawing on ChEMBL document CHEMBL4602627, “Further exploration of the structure-activity relationship of imidazoquinolines; identification of potent C7-substituted imidazoquinolines” (Bioorg Med Chem Lett, 2020), this text covers Activity and solubility for ten compounds.

Activity calls are given as the source filed them. The calls are words filed in the database; no cut-off is given here.

In data set [1] the target is T1, Toll-like receptor 7/8 (Canis lupus familiaris) (UniProt A1XC23+H6BA89). Kind of data set: Agonist activity at TLR7/8 in dog PBMC assessed as TNFalpha secretion at 20 uM after 29 hrs by ELISA (reference value: 8 +/- 2 pg/ml). The format is cell-based. The method in brief:
(§1)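 Canine PBMCs (2 × 10^6 cells/mL) were incubated with agonist at 20 µM for 29 h. TNFα, IL-12, IL-6, IL-10, IL-2 and IFNγ in the medium were measured by ELISA, in triplicate. Vehicle was 1% DMSO in water.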
For orientation: ELISA stands for enzyme-linked immunosorbent assay.

Data set [2] concerns the target T1, Toll-like receptor 7/8 (Canis lupus familiaris). The data set is described as follows: Agonist activity at TLR7/8 in dog PBMC assessed as IL-12 secretion at 20 uM after 29 hrs by ELISA (reference value: 18 +/- 8 pg/ml). In kind it is cell-based. The method in brief:
as §1

For data set [3] the target is unchanged. The data set is described as follows: Agonist activity at TLR7/8 in dog PBMC assessed as IL-6 secretion at 20 uM after 29 hrs by ELISA (reference value: 310 +/- 90 pg/ml). In kind it is cell-based. The method in brief:
as §1

Data set [4] has the same target. The data set is described as follows: Agonist activity at TLR7/8 in dog PBMC assessed as IL-10 secretion at 20 uM after 29 hrs by ELISA (reference value: 33 +/- 16 pg/ml). The format is cell-based. The method in brief:
as §1

For data set [5] the target is unchanged. Kind of data set: Agonist activity at TLR7/8 in dog PBMC assessed as IL-2 secretion at 20 uM after 29 hrs by ELISA (reference value: 47 +/- 20 pg/ml). The format is cell-based. The method in brief:
as §1

Data set [6] shares this target. The data set is described as follows: Agonist activity at TLR7/8 in dog PBMC assessed as IFNgamma secretion at 20 uM after 29 hrs by ELISA (reference value: 0.4 +/- 0.7 pg/ml). The format is cell-based. The method in brief: as §1
Data set [7] shares this target. The data set is described as follows: Agonist activity at TLR7/8 in dog PBMC assessed as maximal increase in TNFalpha secretion at 20 uM after 30 to 48 hrs by ELISA. In kind it is cell-based.
The target is the same in data set [8]. The data set is described as follows: Agonist activity at TLR7/8 in dog PBMC assessed as maximal increase in IL-12 secretion at 20 uM after 30 to 48 hrs by ELISA. The format is cell-based.
Data set [9] shares this target. The data set is described as follows: Agonist activity at TLR7/8 in dog PBMC assessed as maximal increase in IFN-gamma secretion at 20 uM after 30 to 48 hrs by ELISA. In kind it is cell-based.
Data set [10] can be described thus: Solubility of the compound at >100 uM. The format is physicochemical.
The target of data set [11] is T1, Toll-like receptor 7/8 (Canis lupus familiaris). Kind of data set: Agonist activity at TLR7/8 in dog PBMC assessed as increase in IL-12 secretion at 20 uM measured over 29 hrs by ELISA.
Data set [12] has the same target. The data set is described as follows: Agonist activity at TLR7/8 in dog PBMC assessed as increase in TNFalpha secretion at 20 uM measured over 29 hrs by ELISA.
Data set [13] shares this target. Kind of data set: Agonist activity at TLR7/8 in dog PBMC assessed as increase in IFN-gamma secretion at 20 uM measured over 29 hrs by ELISA.

Regarding `CCOCc1nc2c(N)nc3cc(Cl)ccc3c2n1CC(C)C`, the Activity was 114 pg/mL in data set [1]; 781 pg/mL in [2]; 280 pg/mL in [3]; 20 pg/mL in [4]; 50 pg/mL in data set [5]; 5 pg/mL in data set [6]. Further, the result in data set [7], in data set [8], in [9], in [11], in [12] and in data set [13] was Active. Besides, the solubility result in [10] is reported as “Insoluble”.

Consider `CCOCc1nc2c(N)nc3ccccc3c2n1CC(C)(C)O` [RESIQUIMOD], for which the Activity in data set [1] worked out at 190 pg/mL; in data set [2] it was 2800 pg/mL; in [3], 380 pg/mL; in [4], 21 pg/mL; in data set [5], 120 pg/mL; in [6], 26 pg/mL. In addition, the result in [7], in data set [8], in data set [9], in data set [11], in data set [12] and in data set [13] was Active. Further, the solubility entry in [10] is “Insoluble”.

Turning to `CCOCc1nc2c(N)nc3cc(C#N)ccc3c2n1CC(C)C`, the Activity in [1] stood at 7 pg/mL; in [2], 190 pg/mL; in [3], 71 pg/mL; in [4], 6 pg/mL; in [5], 57 pg/mL; in data set [6] it was 4 pg/mL. Besides, the outcome in [7], in data set [8], in [9], in data set [11] and in data set [13] was Active. Moreover, the solubility entry in [10] is “Insoluble”.

In the case of `CCCCc1nc2c(N)nc3cc(C#N)ccc3c2n1CC(C)(C)O`, the Activity in data set [1] amounted to 44 pg/mL; in data set [2], 418 pg/mL; in data set [3] it was 290 pg/mL; in data set [4], 14 pg/mL; in data set [5], 45 pg/mL; in data set [6], 12 pg/mL. The result in data set [7], in data set [8], in [9], in [11], in data set [12] and in data set [13] was Active. The solubility entry in data set [10] was “Insoluble”.

Consider `CCCCc1nc2c(N)nc3cc(C#N)ccc3c2n1CC(C)C`, for which the Activity in data set [1] worked out at 10 pg/mL; in [2], 920 pg/mL; in data set [3], 350 pg/mL; in [4] it was 37 pg/mL; in [5] it was 60 pg/mL; in data set [6], 13 pg/mL. Besides, the outcome in data set [7], in data set [8], in data set [9], in [11], in data set [12] and in data set [13] was Active. Also, the solubility entry in data set [10] was “Insoluble”.

Take `CCOCc1nc2c(N)nc3cc(C#N)ccc3c2n1CC(C)(C)O`: the Activity in data set [1] is 80 pg/mL; in data set [2], 13 pg/mL; in data set [3] it was 214 pg/mL; in data set [4], 6 pg/mL; in data set [5], 46 pg/mL; in data set [6] it was 0.2 pg/mL. The outcome in data set [7], in data set [8] and in data set [12] was Active. For the same compound, the solubility entry in data set [10] is listed as “Insoluble”.

With `CCCCc1nc2c(N)nc3cc(OC)ccc3c2n1CC(C)C`, the Activity was 49 pg/mL in data set [1]; 746 pg/mL in [2]; 500 pg/mL in data set [3]; 37 pg/mL in data set [4]; 30 pg/mL in data set [5]; 0 pg/mL in data set [6]. Besides, the outcome in data set [7], in [8], in data set [9], in [11] and in data set [12] was Active. Further, the solubility entry in data set [10] is given as “Insoluble”.

Consider `CC(C)Cn1cnc2c(N)nc3ccccc3c21` [IMIQUIMOD], for which the Activity in data set [1] worked out at 25 pg/mL; in data set [2], 1200 pg/mL; in data set [3], 300 pg/mL; in data set [4], 16 pg/mL; in [5], 85 pg/mL; in data set [6] it was 18 pg/mL. Moreover, the outcome in data set [7], in [8], in data set [9], in data set [11], in data set [12] and in data set [13] was Active. The solubility entry in data set [10] is recorded as “Insoluble”.

In the case of `CCCCc1nc2c(N)nc3cc(Cl)ccc3c2n1CC(C)C`, the Activity was found to be 91 pg/mL in [1]; 760 pg/mL in data set [2]; 240 pg/mL in data set [3]; 14 pg/mL in data set [4]; 63 pg/mL in [5]; 7 pg/mL in data set [6]. The result in data set [7], in [8], in [9], in data set [11], in [12] and in [13] was Active. Also, the solubility entry in data set [10] is “Insoluble”.

`CCOCc1nc2c(N)nc3cc(Cl)ccc3c2n1CC(C)(C)O`: the Activity was determined as 70 pg/mL in data set [1]; 1900 pg/mL in data set [2]; 320 pg/mL in data set [3]; 12 pg/mL in [4]; 76 pg/mL in data set [5]; 16 pg/mL in data set [6]. Further, the outcome in data set [7], in [8], in data set [9], in data set [11], in [12] and in data set [13] was Active. Further, in [10], the solubility result was “Insoluble”.
